Source: ChEMBL document CHEMBL1955854, “New retinoid derivatives as back-ups of Adarotene” (Bioorg Med Chem, 2012)

Tests used:
[1] = Chemical stability in aqueous buffer containing 5% DMSO and 5% tween 80 at pH 1.2 assessed as compound recovery in anoxic conditions after 3 hrs by UPLC analysis; assay type: physicochemical; conditions: read-out: Stability
Summary of the method: (§1)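 Stability at 37 °C in aqueous buffer with 5% DMSO and 5% Tween 80 at pH 1.2, 6.8 or 7.4; percent recovery by HPLC/UPLC on BEH C18 column, water+0.1% TFA/acetonitrile gradient from 40% to 95% acetonitrile over 8 min, room temperature.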

[2] = Chemical stability in aqueous buffer containing 5% DMSO and 5% tween 80 at pH 6.8 assessed as compound recovery in anoxic conditions after 24 hrs by UPLC analysis; assay type: physicochemical; conditions: read-out: Stability; summary of the method: as §1
[3] = Chemical stability in aqueous buffer containing 5% DMSO and 5% tween 80 at pH 7.4 assessed as compound recovery in anoxic conditions after 24 hrs by UPLC analysis; assay type: physicochemical; conditions: read-out: Stability; summary of the method: as §1
[4] = Chemical stability in aqueous buffer containing 5% DMSO and 5% tween 80 at pH 1.2 assessed as compound recovery in anoxic conditions after 12 hrs by UPLC analysis; assay type: physicochemical; conditions: pH 1.2, 12 h; summary of the method: as §1
NCI-H460 = experiment: Antiproliferative activity against human NCI-H460 cells incubated for 24 hrs drug exposure measured after 48 hrs of recovery by sulforhodamine B assay; assay type: functional, cell-based
[5] = Solubility in water; assay type: physicochemical; conditions: buffer
A-431 = experiment: Antiproliferative activity against human A431 cells incubated for 24 hrs drug exposure measured after 48 hrs of recovery by sulforhodamine B assay; assay type: functional, cell-based
[6] = Chemical stability in aqueous buffer containing 5% DMSO and 5% tween 80 at pH 6.8 assessed as compound recovery in anoxic conditions after 6 hrs by UPLC analysis; assay type: physicochemical; conditions: read-out: Stability; summary of the method: as §1
[7] = Chemical stability in aqueous buffer containing 5% DMSO and 5% tween 80 at pH 7.4 assessed as compound recovery in anoxic conditions after 6 hrs by UPLC analysis; assay type: physicochemical; conditions: read-out: Stability; summary of the method: as §1
Plasma [8] = experiment: Prodrug conversion in mouse plasma assessed as drug concentration at 0.5 hrs; assay type: ADME, cell-free
Summary of the method: (§2)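 Prodrugs already shown stable at pH 1.2, 6.8 and 7.4 were incubated in murine plasma and sampled over time up to 6 h. A parallel incubation used murine plasma pretreated with the esterase inhibitor PMSF (phenylmethyl sulfonyl fluoride).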

Plasma [9] = experiment: Prodrug conversion in mouse plasma assessed as drug concentration at 0.5 hrs in presence of esterase inhibitor PMSF; assay type: ADME, cell-free
Summary of the method: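 Prodrug incubated with murine plasma pretreated with the esterase inhibitor PMSF, run alongside untreated plasma; release of parent followed over time.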

Plasma [10] = experiment: Prodrug conversion in mouse plasma assessed as drug concentration at 1 hr; assay type: ADME, cell-free; summary of the method: as §2
Plasma [11] = experiment: Prodrug conversion in mouse plasma assessed as drug concentration at 3 hrs; assay type: ADME, cell-free; summary of the method: as §2
Plasma [12] = experiment: Prodrug conversion in mouse plasma assessed as drug concentration at 6 hrs; assay type: ADME, cell-free; summary of the method: as §2
Plasma [13] = experiment: Prodrug conversion in mouse plasma assessed as drug concentration at 6 hrs in presence of esterase inhibitor PMSF; assay type: ADME, cell-free; summary of the method: as §2

SMILES | remaining at 3 h [1] [%] | remaining at 24 h [2] [%] | remaining at 24 h [3] [%] | Stability [4] | IC50 (NCI-H460) [nM] | solubility [5] | IC50 (A-431) [nM] | remaining at 6 h [6] [%] | remaining at 6 h [7] [%] | Drug metabolism (Plasma [8]) [%] | Drug metabolism (Plasma [9]) [%] | Drug metabolism (Plasma [10]) [%] | Drug metabolism (Plasma [11]) [%] | Drug metabolism (Plasma [12]) [%] | Drug metabolism (Plasma [13]) [%]
O=C(O)/C=C/c1ccc(-c2ccc(OCCN3CCOCC3)c(C34CC5CC(CC(C5)C3)C4)c2)cc1 | > 99 | > 99 | > 99 | Stable | > 10000 | Insoluble | – | – | – | – | – | – | – | – | –
N#CCOc1ccc(-c2ccc(/C=C/C(=O)O)cc2)cc1C12CC3CC(CC(C3)C1)C2 | > 99 | > 99 | > 99 | Stable | 850 | Insoluble | – | – | – | – | – | – | – | – | –
COCCOCOc1ccc(-c2ccc(/C=C/C(=O)O)cc2)cc1C12CC3CC(CC(C3)C1)C2 | – | – | – | Stable | 4200 | Insoluble | – | – | – | – | – | – | – | – | –
O=C(O)/C=C/c1ccc(-c2ccc(OCN3C(=O)c4ccccc4C3=O)c(C34CC5CC(CC(C5)C3)C4)c2)cc1 | > 99 | > 99 | > 99 | Stable | 8400 | Insoluble | – | – | – | – | – | – | – | – | –
CCCOC(=O)OCOc1ccc(-c2ccc(/C=C/C(=O)O)cc2)cc1C12CC3CC(CC(C3)C1)C2 | > 99 | > 99 | > 99 | Stable | 320 | Insoluble | – | – | – | – | – | – | – | – | –
CC(=O)Oc1ccc(-c2ccc(/C=C/C(=O)O)cc2)cc1C12CC3CC(CC(C3)C1)C2 | > 99 | > 99 | > 99 | Stable | 260 | Insoluble | 530 | – | – | – | – | – | – | – | –
CN1CCN(CCCC(=O)Oc2ccc(-c3ccc(/C=C/C(=O)O)cc3)cc2C23CC4CC(CC(C4)C2)C3)CC1 | > 99 | 85 | 64 | Stable | 240 | Insoluble | 410 | 98 | 89 | – | – | – | – | – | –
CC(C)[C@H](N)C(=O)Oc1ccc(-c2ccc(/C=C/C(=O)O)cc2)cc1C12CC3CC(CC(C3)C1)C2.Cl | > 99 | 39 | 12 | Stable | 510 | Insoluble | 410 | 92 | 62 | – | – | – | – | – | –
O=C(O)/C=C/c1ccc(-c2ccc(OC(=O)COCCOCCOCC(=O)O)c(C34CC5CC(CC(C5)C3)C4)c2)cc1 | > 99 | > 99 | > 99 | Stable | 170 | Insoluble | 330 | – | – | – | – | – | – | – | –
CCCCCCCCCCC(=O)Oc1ccc(-c2ccc(/C=C/C(=O)O)cc2)cc1C12CC3CC(CC(C3)C1)C2 | > 99 | > 99 | > 99 | Stable | 1540 | Insoluble | – | – | – | – | – | – | – | – | –
CCCCC/C=C/C/C=C/CCCCCCCC(=O)Oc1ccc(-c2ccc(/C=C/C(=O)O)cc2)cc1C12CC3CC(CC(C3)C1)C2 | – | – | – | Stable | 7800 | Insoluble | – | – | – | – | – | – | – | – | –
NC1(C(=O)Oc2ccc(-c3ccc(/C=C/C(=O)O)cc3)cc2C23CC4CC(CC(C4)C2)C3)CC1.O=C(O)C(F)(F)F | > 99 | > 99 | 62 | Stable | 100 | Insoluble | 400 | – | 88 | 97.02 | 87.31 | 96.87 | 96.66 | 96.31 | 97.77
O=C(O)/C=C/c1ccc(-c2ccc(OC(=O)C3CC3)c(C34CC5CC(CC(C5)C3)C4)c2)cc1 | > 99 | > 99 | > 99 | Stable | 850 | Insoluble | – | – | – | 100 | 43.95 | 100 | 100 | 100 | 99.76
CC(C)NC(=O)Oc1ccc(-c2ccc(/C=C/C(=O)O)cc2)cc1C12CC3CC(CC(C3)C1)C2 | > 99 | > 99 | > 99 | Stable | 5000 | Insoluble | – | – | – | – | – | – | – | – | –
CNCCNC(=O)Oc1ccc(-c2ccc(/C=C/C(=O)O)cc2)cc1C12CC3CC(CC(C3)C1)C2.Cl | > 99 | 69 | 36 | Stable | 240 | Insoluble | 320 | 92 | 76 | 96.23 | 1.35 | 99.8 | 99.94 | 99.95 | 17.55
O=C(O)/C=C/c1ccc(-c2ccc(OC(=O)NC3CCN(C(=O)OCc4ccccc4)CC3)c(C34CC5CC(CC(C5)C3)C4)c2)cc1 | > 99 | > 99 | > 99 | Stable | 5000 | Insoluble | – | – | – | – | – | – | – | – | –
O=C(O)/C=C/c1ccc(-c2ccc(OC(=O)NCC(=O)O)c(C34CC5CC(CC(C5)C3)C4)c2)cc1 | > 99 | > 99 | > 99 | Stable | 3000 | Insoluble | – | – | – | – | – | – | – | – | –
CCCCCCCCCCCNC(=O)Oc1ccc(-c2ccc(/C=C/C(=O)O)cc2)cc1C12CC3CC(CC(C3)C1)C2 | > 99 | > 99 | > 99 | Stable | 1390 | Insoluble | – | – | – | – | – | – | – | – | –
CC(C)C[C@H](NC(=O)Oc1ccc(-c2ccc(/C=C/C(=O)O)cc2)cc1C12CC3CC(CC(C3)C1)C2)C(=O)NCC(=O)O | > 99 | > 99 | > 99 | Stable | 3500 | Insoluble | – | – | – | – | – | – | – | – | –
